Measurements taken from BindingDB's records for doi:10.1021/acs.jmedchem.8b01402 (University of Bristol, 2019).

Biological target: Transcriptional enhancer factor TEF-1 (Homo sapiens, UniProt P28347)
Assay: Inhibition of NL-tagged YAP (unknown origin) interaction with myc-tagged human TEAD1 preincubated for 1 hr followed by NL-tagged YAP addition by NanoGlo assay
Method in brief: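 Myc-TEAD1 from transfected HeLa lysate was captured with anti-myc antibody on protein-G-coated 96-well plates. Wells were pretreated with compound in PBS for 1 h at 4 °C, then co-incubated with lysate from HeLa cells expressing YAP–nanoluciferase. After four PBS washes, bound YAP–NL was read with NanoGlo.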

Sequence of Transcriptional enhancer factor TEF-1 (P28347 whole entry): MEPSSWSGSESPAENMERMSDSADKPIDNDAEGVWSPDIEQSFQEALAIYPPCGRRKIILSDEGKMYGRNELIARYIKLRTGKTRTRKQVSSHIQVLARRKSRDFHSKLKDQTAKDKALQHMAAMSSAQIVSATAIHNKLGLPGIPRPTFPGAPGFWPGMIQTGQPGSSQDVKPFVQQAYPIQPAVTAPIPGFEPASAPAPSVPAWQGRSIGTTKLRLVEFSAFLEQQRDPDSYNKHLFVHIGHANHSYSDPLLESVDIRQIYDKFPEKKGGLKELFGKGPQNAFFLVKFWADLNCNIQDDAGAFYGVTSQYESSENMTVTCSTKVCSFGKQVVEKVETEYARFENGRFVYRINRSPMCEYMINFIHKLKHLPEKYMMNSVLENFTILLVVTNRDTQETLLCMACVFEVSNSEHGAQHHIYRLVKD

SMILES: Cc1ccc2c(c1)c1c3n2CCN(C[C@H](O)CN2CCN(C(=O)c4ccco4)CC2)[C@@H]3CCC1
- IC50: 48 µM
